Assay results collected from several papers.
Compare with care: the assays were run in different laboratories.
Read-out: metabolic stability
Species: rat

O=c1[nH]c2ccccc2n1C1CCN(CCCC(c2ccc(F)cc2)c2ccc(F)cc2)CC1  microsomal CLint (liver microsomes; 100 ng/mL): 8.7 µL/min/mg
CC(C)CC(=O)OC[C@H]1O[C@@](C#N)(c2ccc3c(N)ncnn23)[C@H](O)[C@@H]1O  hepatocyte CLint (hepatocytes; 5 µM): > 318 µL/min/10⁶ cells
C[C@]12CC[C@H]3[C@@H](CCC4=CC(=O)CC[C@@]43C)[C@@H]1CC[C@@H]2O  microsomal CLint (liver microsomes): 893 µL/min/mg
O=C1CCC(N2Cc3c(ccc4c3OCC43CCN(Cc4ccccc4)CC3)C2=O)C(=O)N1 (centres unmarked)  scaled CLint (liver microsomes; 1 µM): 22 mL/min/kg
Cc1[nH]c(C)c(S(=O)(=O)Nc2ccc(S(F)(F)(F)(F)F)cc2)c1C(=O)N1CCC(F)(F)C1  microsomal CLint (liver microsomes): 39 µL/min/mg
C[C@]12CC[C@H]3[C@@H](CCC4=CC(=O)CC[C@@]43C)[C@@H]1CC[C@@H]2O  scaled CLint (liver microsomes; 1 µM; pH 7.4): 2500 mL/min/kg
Cc1[nH]c(C)c(S(=O)(=O)Nc2ccc(S(=O)(=O)F)c(Cl)c2)c1C(=O)N1CCC(F)(F)C1  microsomal CLint (liver microsomes): 63.7 µL/min/mg
NCCOCC(=O)N1CCCC(C(=O)NCc2nc(-c3ccc(-c4ccc(F)cc4)cc3)cs2)C1 (centres unmarked)  scaled CLint (liver microsomes): < 7 mL/min/kg
